Data set [1] is described as follows: Drug uptake in Trypanosoma brucei brucei 427-221 cytosol at 5 uM after 1 hr by DAPI staining method. In kind it is ADME. Put shortly: (§1)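 Procyclic trypanosomes spread on glass, dried, fixed in 70% EtOH, then permeabilized in PBS/0.2% Triton for 20 min and blocked in PBS/0.5% gelatin. Anti-aldolase (1:500, 1 h) marked glycosomes. Cells were then stained 1 h with probe (5 or 50 µM) plus Alexa 594 anti-rabbit and 100 ng/mL DAPI. Imaged by epifluorescence at 100× oil.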

The nature of data set [2]: Drug uptake in 120 hrs post fertilized zebrafish embryo intestinal tract at 1 to 270 uM after 3 hrs by confocal microscopic analysis. The class given is ADME, Danio rerio. The conditions noted are these: in vivo. Put shortly:
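Zebrafish embryos at 48 and 120 h post fertilization were incubated with fluorescent probe or fluorophore control in methylene blue-free egg water at 270, 90, 30 and 0 µM, three embryos per treatment. Localization was imaged by confocal microscopy after 3 h.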

Data set [3] has as its system Trypanosoma brucei brucei. The data set can be described thus: Binding affinity to Trypanosoma brucei brucei 427-221 kinetoplast DNA at 5 uM after 1 hr by DAPI staining method. Summed up: as §1
The nature of data set [4]: Drug uptake in Trypanosoma brucei brucei 427-221 nucleus at 5 uM after 1 hr by DAPI staining method. In kind it is ADME. Put shortly: as §1
In data set [5] the test system is Trypanosoma brucei brucei. The data set can be described thus: Binding affinity to Trypanosoma brucei brucei 427-221 GIM5 at 50 uM by […] staining method. Put shortly: as §1
Data set [6] has as its system Trypanosoma brucei brucei. The data set can be described thus: Binding affinity to Trypanosoma brucei brucei 427-221 PEX11 at 50 uM by […] staining method. Put shortly: as §1
Data set [7] concerns Trypanosoma brucei brucei. The data set can be described thus: Antiparasitic activity against Trypanosoma brucei brucei 427-221 assessed as growth inhibition up to 3.1 uM after 48 hrs by cellTiter-Glo assay. The class given is functional, organism-based. Summed up:
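T. b. brucei 427-221 bloodstream forms, grown in HMI-9 with 10% FBS and 10% Serum Plus at 37 °C, 5% CO2. Seeded at 2×10^4/mL with DMSO-serially diluted compound (1% DMSO final) for 48 h. Thimerosal 2 µM final served as positive control. Viability read by CellTiter-Glo ATP luminescence; % inhibition normalized to controls, IC50 by curve fit.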
In general terms: Cellular ATP, detected with luciferase, serves as a proxy for viable cell number.

The source made the active and inactive calls. The rule behind the calls is not given here. Starred links: 1 amine or outer side, 2 acyl side, 3 side chain; linkers in the order of their positions; H or OH if unused. Non-standard residues stand in square brackets, D forms with d. Residues, ends and D or L forms follow the SMILES beside them. *: point of attachment. BODIPY(FL) = CC1=CC(C)=[N+]2C1=Cc1ccc(CCC(=O)*)n1[B-]2(F)F; Ethylenediamine = C(CN[*:2])N[*:1]; NMeF = CN[C@@H](Cc1ccccc1)C(=O)O; X1 = CN(CCCCCCCCC(=O)[*:2])[*:1]; Oct(7)enoyl = C=CCCCCCC(=O)*; NMeV = CN[C@H](C(=O)O)C(C)C; NMeA = CN[C@@H](C)C(=O)O

Turning to `C=CCCCCCC(=O)N(C)[C@H](C(=O)N(C)[C@H](C(=O)N(C)[C@H](C(=O)N(C)[C@@H](C)C(=O)N(C)[C@@H](Cc1ccccc1)C(=O)N(C)CCCCCCCCC(=O)NCCNC(=O)CCC1=[N+]2C(=Cc3c(C)cc(C)n3[B-]2(F)F)C=C1)C(C)C)C(C)C)C(C)C` ({Oct(7)enoyl}-[NMeV][NMeV][NMeV][NMeA][NMeF][X1]-{Ethylenediamine-BODIPY(FL)}), the results for the Drug uptake result in data set [1], in data set [2] and in data set [4] were “Active”, “Not Active” and “Not Active”, respectively. For the same compound, the result in data set [3] was inactive. Besides, the result in data set [5], in data set [6] and in data set [7] was Active.

Source of the values: ChEMBL document CHEMBL2331458, “Examination of the mode of action of the almiramide family of natural products against the kinetoplastid parasite Trypanosoma brucei” (J Nat Prod, 2013).
